# Laboratory results published in ChEMBL document CHEMBL1133124, “N(2)-Aroylanthranilamide inhibitors of human factor Xa” (J Med Chem, 2000).
# Target: Coagulation factor X (Homo sapiens) (UniProt P00742)
# Test: Binding affinity for coagulation factor X as apparent association constant (Kass) derived from protease inhibition kinetics.
# Outline: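 Human fXa, 3.2 nM final, in tris/NaCl buffer pH 7.4 with HSA; inhibitor added in MeOH, then chromogenic substrate (0.3 mM stock in water) to start hydrolysis; rates read at 405 nm. Four to eight inhibitor concentrations, n = 3 each.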
# Chain of Coagulation factor X (Homo sapiens) (P00742 41-179 limits assumed): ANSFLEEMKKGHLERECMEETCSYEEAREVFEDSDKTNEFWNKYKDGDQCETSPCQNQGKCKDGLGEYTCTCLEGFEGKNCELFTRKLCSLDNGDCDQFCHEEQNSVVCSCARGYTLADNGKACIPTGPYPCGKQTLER
# Chain of Coagulation factor X (Homo sapiens) (P00742 235-488 limits assumed): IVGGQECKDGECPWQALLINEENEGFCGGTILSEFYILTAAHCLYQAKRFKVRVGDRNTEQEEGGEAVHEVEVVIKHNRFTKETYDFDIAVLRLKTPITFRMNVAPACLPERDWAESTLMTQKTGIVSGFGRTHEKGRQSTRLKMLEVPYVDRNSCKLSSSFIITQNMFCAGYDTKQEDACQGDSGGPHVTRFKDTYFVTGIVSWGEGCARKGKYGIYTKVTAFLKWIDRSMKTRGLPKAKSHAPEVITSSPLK
row,SMILES,K ass
1,COc1ccc(NC(=O)c2ccccc2NC(=O)c2cccc(N(C)C)c2)cc1,90000 l M-1
2,COc1ccc(NC(=O)c2cc(NS(C)(=O)=O)ccc2NC(=O)c2ccc(N(C)C)cc2)cc1,5.79e+07 l M-1
3,COc1ccc(C(=O)Nc2ccccc2NC(=O)c2ccc(OC)cc2)cc1,1.3e+06 l M-1
4,CC(C)(C)c1ccc(C(=O)Nc2ccccc2C(=O)Nc2ccc(Br)cc2)cc1,220000 l M-1
5,COc1ccc(NC(=O)c2ccccc2NC(=O)c2ccc(C(C)O)cc2)cc1 (centres undefined),400000 l M-1
6,COc1ccc(NC(=O)c2ccc(NS(C)(=O)=O)cc2NC(=O)c2ccc(N(C)C)cc2)cc1,8e+06 l M-1
7,COc1ccc(NC(=O)c2ccc(N)cc2NC(=O)c2ccc(C(C)(C)C)cc2)cc1,6.3e+06 l M-1
8,COc1ccc(NC(=O)c2ccccc2NC(=O)c2ccc(Cl)cc2)cc1,270000 l M-1
9,COc1ccc(NC(=O)c2ccc(NC(=O)CCC(=O)O)cc2NC(=O)c2ccc(N(C)C)cc2)cc1,9.6e+06 l M-1
10,COc1ccc(NC(=O)c2ccccc2NC(=O)c2cccc(C)c2)cc1,30000 l M-1
11,COc1ccc(NC(=O)c2cc(NC(=O)CCC(=O)O)ccc2NC(=O)c2ccc(C(C)(C)C)cc2)cc1,150000 l M-1
12,COc1ccc(NC(=O)c2ccccc2NC(=O)c2ccc(C)cc2)cc1,1.8e+06 l M-1
13,COc1ccc(OCc2ccccc2NC(=O)c2ccc(OC)cc2)cc1,30000 l M-1
14,COc1ccc(NC(=O)c2ccccc2NC(=O)c2ccc(Cl)c(Cl)c2)cc1,10000 l M-1
15,COc1ccc(NC(=O)c2ccccc2NC(=O)c2ccc(C(F)(F)F)cc2)cc1,90000 l M-1
16,COc1ccc(NC(=O)c2ccccc2NC(=O)c2ccc(C(C)=O)cc2)cc1,450000 l M-1
17,CCOc1ccc(C(=O)Nc2ccccc2C(=O)Nc2ccc(OC)cc2)cc1,1e+06 l M-1
18,COc1ccc(NC(=O)c2ccccc2NC(=O)c2ccc(C(N)=O)cc2)cc1,1.12e+06 l M-1
19,COc1ccc(NC(=O)c2cc(N)ccc2NC(=O)c2ccc(N(C)C)cc2)cc1,7e+06 l M-1
20,COc1ccc(NC(=O)c2ccccc2NC(=O)c2ccc(C(C)(C)C)cc2)cc1,4.7e+06 l M-1
21,COc1ccc(NC(=O)c2ccc(NC(C)=O)cc2NC(=O)c2ccc(C(C)(C)C)cc2)cc1,2.2e+06 l M-1
22,CC(C)(C)c1ccc(C(=O)Nc2ccccc2C(=O)Nc2ccc(F)cc2)cc1,110000 l M-1
23,COc1ccc(NC(=O)c2ccccc2NC(=O)c2cccc(Cl)c2)cc1,30000 l M-1
24,COc1ccc(NC(=O)c2ccccc2C(=O)Nc2ccc(OC)cc2)cc1,70000 l M-1
25,COc1ccc(NC(=O)c2ccccc2NC(=O)c2ccc(C(C)C)cc2)cc1,7e+06 l M-1

row,SMILES,K ass
1,CC(C)(C)c1ccc(C(=O)Nc2ccccc2C(=O)Nc2ccc(Cl)cc2)cc1,490000 l M-1
2,COc1ccc(CCc2ccccc2NC(=O)c2ccc(OC)cc2)cc1,< 1000 l M-1
3,COc1ccc(NC(=O)c2ccc([N+](=O)[O-])cc2NC(=O)c2ccc(C(C)(C)C)cc2)cc1,80000 l M-1
4,COc1ccc(NC(=O)c2cc(N)ccc2NC(=O)c2ccc(C(C)(C)C)cc2)cc1,2.5e+06 l M-1
5,COc1ccc(NC(=O)c2ccc(NC(=O)CCC(=O)O)cc2NC(=O)c2ccc(C(C)(C)C)cc2)cc1,9.6e+06 l M-1
6,COc1ccc(NC(=O)c2cc(NS(=O)(=O)c3ccccc3)ccc2NC(=O)c2ccc(C(C)(C)C)cc2)cc1,4.9e+06 l M-1
7,CCc1ccc(NC(=O)c2ccccc2NC(=O)c2ccc(C(C)(C)C)cc2)cc1,1000 l M-1
8,COc1ccc(NC(=O)c2cc([N+](=O)[O-])ccc2NC(=O)c2ccc(C(C)(C)C)cc2)cc1,2.1e+06 l M-1
9,CC(C)(C)c1ccc(C(=O)Nc2ccccc2C(=O)Nc2ccc(OC(F)(F)F)cc2)cc1,< 1000 l M-1
10,COc1ccc(NC(=O)c2ccc(N)cc2NC(=O)c2ccc(N(C)C)cc2)cc1,2.27e+07 l M-1
11,COc1ccc(NC(=O)c2cc(NC(=O)CCC(=O)O)ccc2NC(=O)c2ccc(N(C)C)cc2)cc1,400000 l M-1
12,COc1ccc(NC(=O)c2ccc(NS(=O)(=O)c3ccccc3)cc2NC(=O)c2ccc(C(C)(C)C)cc2)cc1,620000 l M-1
13,COc1ccc(NC(=O)c2ccccc2NC(=O)c2ccc(OC)cc2)cc1,1.2e+06 l M-1
14,COc1ccc(NC(=O)c2cc(NC(C)=O)ccc2NC(=O)c2ccc(C(C)(C)C)cc2)cc1,40000 l M-1
15,COc1ccc(C(=O)Nc2ccccc2C(=O)Nc2ccc(C(C)(C)C)cc2)cc1,30000 l M-1
16,COc1ccc(NC(=O)c2ccccc2NC(=O)c2ccc(C(C)(C)O)cc2)cc1,480000 l M-1
17,CC(C)(C)c1ccc(C(=O)Nc2ccccc2C(=O)Nc2ccc(C(F)(F)F)cc2)cc1,1000 l M-1
18,COc1ccc(NC(=O)c2cc(NS(C)(=O)=O)ccc2NC(=O)c2ccc(C(C)(C)C)cc2)cc1,1.35e+07 l M-1
19,CC(C)(C)c1ccc(C(=O)Nc2ccccc2C(=O)Nc2ccccc2)cc1,460000 l M-1
20,COc1ccc(/C=C/c2ccccc2NC(=O)c2ccc(OC)cc2)cc1,30000 l M-1
21,COc1ccc(C(=O)Nc2ccccc2NC(=O)c2ccc(N(C)C)cc2)cc1,1.87e+07 l M-1
22,COc1ccc(NC(=O)c2ccccc2NC(=O)c2ccc(N(C)C)cc2)cc1,2.01e+07 l M-1
23,Cc1ccc(NC(=O)c2ccccc2NC(=O)c2ccc(C(C)(C)C)cc2)cc1,3.4e+06 l M-1
24,COc1ccc(NC(=O)c2ccc(NS(C)(=O)=O)cc2NC(=O)c2ccc(C(C)(C)C)cc2)cc1,3.9e+06 l M-1
